Laboratory results from ChEMBL document CHEMBL1131493, “Inhibitors of farnesyl protein transferase. 4-Amido, 4-carbamoyl, and 4-carboxamido derivatives of 1-(8-chloro-6,11-dihydro-5H-benzo[5,6]- cyclohepta[1,2-b]pyridin-11-yl)piperazine and 1-(3-bromo-8-chloro-6,11- dihydro-5H-benzo[5,6]cyclohepta[1,2-b]pyridin-11-yl)piperazine” (J Med Chem, 1998).

Legend:
[1] = target: geranylgeranyltransferase type-I (Rattus norvegicus, UniProt P53610+Q04631); assay: Inhibition of rat Geranylgeranyl transferase (GGPT); assay type: protein-complex assay
[2] = target: T1, Protein farnesyltransferase (Homo sapiens, UniProt P49354+P49356); assay: Inhibition of Farnesyltransferase from Ras-CVLS or Ras-CVLL in Cos-7 monkey kidney cells; assay type: cell-based, Chlorocebus aethiops
[3] = target: T1, Protein farnesyltransferase; assay: In vitro inhibition of farnesyltransferase farnesylation of the H-ras oncogene; assay type: protein-complex assay
[4] = In vivo antitumor efficacy in nude mice by injecting a dose of 25 mg/kg, as HCl salt in saline solution, iv and the serum half-life was determined; assay type: ADME, organism-based; set-up: dose 25 mg/kg, route intravenous; conditions: mouse
[5] = Oral bioavailability in mouse (nude) (dose 25 mg/kg i.v.); assay type: ADME, organism-based; conditions: in vivo
[6] = (§1) Maximal plasma concentration in nude mice after 25 mg/kg oral dose; assay type: ADME, organism-based; set-up: dose 25 mg/kg, route oral; conditions: mouse
[7] = system: Mus musculus; assay: In vivo antitumor efficacy in nude mice by injecting a dose of 25 mg/kg, as HCl salt in saline solution, perorally and the duration of action was reported; assay type: ADME, organism-based; set-up: dose 25 mg/kg, route oral; conditions: po
[8] = In vivo antitumor efficacy in nude mice by injecting a dose of 25 mg/kg, as HCl salt in saline solution, iv and the total drug exposure was determined. (0-24hr); assay type: ADME, organism-based; set-up: time < 24 hr, dose 25 mg/kg, route intravenous; conditions: mouse
[9] = In vivo antitumor efficacy in nude mice by injecting a dose of 25 mg/kg, as HCl salt in saline solution, perorally and the total drug exposure was determined (0-24hr); assay type: ADME, organism-based; set-up: time < 24 hr, dose 25 mg/kg, route oral; conditions: mouse, po
[10] = In vivo antitumor efficacy in nude mice after peroral dose of 25 mg/kg expressed as Area under the curve; assay type: ADME, organism-based; set-up: dose 25 mg/kg, route oral; conditions: mouse, po
Outline: (§2)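 Serum pharmacokinetics in nude mice or cynomolgus monkeys after oral (po) or iv dosing. Compounds were given as hydrochloride salts in 20% HPβCD unless otherwise noted. Other formulations were the hydrochloride salt in saline, the micronized free base in 20% HPβCD or corn oil (po) with saline for iv, or the hydrochloride salt in 0.4% methyl cellulose (po).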

[11] = Oral bioavailability in mouse (nude) (dose of 25 mg/kg); assay type: ADME, organism-based; conditions: in vivo; outline: as §2
[12] = as §1; assay type: ADME, organism-based; set-up: dose 25 mg/kg, route oral; conditions: mouse; outline: as §2; remark: listed apart in the source
[13] = In vivo antitumor efficacy in nude mice by injecting a dose of 25 mg/kg iv and serum half-life was determined; assay type: ADME, organism-based; set-up: dose 25 mg/kg, route intravenous; conditions: mouse; outline: as §2
[14] = In vivo antitumor efficacy in nude mice 0-24 hr after peroral dose of 25 mg/kg expressed as Area under the curve; assay type: ADME, organism-based; set-up: time < 24 hr, dose 25 mg/kg, route oral; conditions: nude, mouse, po; outline: as §2
[15] = In vivo antitumor efficacy peroral dose of 25 mg/kg expressed as duration for which compound was present above IC50; assay type: ADME, organism-based; set-up: dose 25 mg/kg, route oral; conditions: po; outline: as §2
[16] = system: Mus musculus; assay: In vivo antitumor efficacy after peroral dose of 25 mg/kg in mice expressed as duration for which compound was present above IC50; assay type: ADME, organism-based; set-up: dose 25 mg/kg, route oral; conditions: po; outline: as §2
[17] = In vivo antitumor efficacy in nude mice 0-24 hr after intravenous dose of 25 mg/kg expressed as Area under the curve; assay type: ADME, organism-based; set-up: time < 24 hr, dose 25 mg/kg, route intravenous; conditions: mouse; outline: as §2

| SMILES | IC50 [1] | IC50 [2] | IC50 [3] | other results |
| --- | --- | --- | --- | --- |
| O=C(Nc1ccncc1)N1CCN(C2c3ccc(Cl)cc3CCc3cccnc32)CC1 (stereo unspecified) | > 40 µM |  |  |  |
| O=C(Oc1cccnc1)N1CCN(C2c3ccc(Cl)cc3CCc3cccnc32)CC1 (stereo unspecified) |  | 3 µM | 500 nM |  |
| CN1CCCC(CC(=O)N2CCN(C3c4ccc(Cl)cc4CCc4cc(Br)cnc43)CC2)C1 (stereo unspecified) | > 38 µM |  |  | half-life [4]: 342 min; bioavailability [5]: 100%; Cmax [6]: 2000 nM; Time above IC50 [7]: 24 h; AUC at 24 h [8]: 14900 ng·h/mL; AUC at 24 h [9]: 17000 ng·h/mL |
| O=C(Cc1ccncc1)N1CCN(C2c3ccc(Cl)cc3CCc3cc(Br)cnc32)CC1 (stereo unspecified) | > 39 µM | 0.38 µM | 12 nM | AUC [10]: 1100 ng·h/mL; bioavailability [11]: 20.8%; Cmax [12]: 0.9 µM; half-life [13]: 44.4 min; AUC at 24 h [14]: 1100 ng·h/mL; Time above IC50 [15]: 6 h |
| CC(=O)C1CCC(C(=O)N2CCN(C3c4ccc(Cl)cc4CCc4cccnc43)CC2)CC1 (stereo unspecified) | > 43 µM | 4.9 µM | 1240 nM |  |
| O=C(Cc1ccc(Br)cc1)N1CCN(C2c3ccc(Cl)cc3CCc3cccnc32)CC1 (stereo unspecified) | > 50 µM | 5.1 µM |  |  |
| CC(C)(C(=O)N1CCN(C2c3ccc(Cl)cc3CCc3cc(Br)cnc32)CC1)c1ccc[n+]([O-])c1 (stereo unspecified) |  | 2.2 µM | 380 nM | bioavailability [11]: 47%; Cmax [12]: 11 µM; Time above IC50 [16]: 4 h; half-life [13]: 36 min; AUC at 24 h [14]: 11700 ng·h/mL; AUC at 24 h [17]: 25000 ng·h/mL |
| O=C(Nc1ccccc1)N1CCN(C2c3ccc(Cl)cc3CCc3cccnc32)CC1 (stereo unspecified) | > 40 µM |  | 1090 nM |  |
| O=C(C(c1ccccc1)c1ccccc1)N1CCN(C2c3ccc(Cl)cc3CCc3cccnc32)CC1 (stereo unspecified) | > 50 µM |  |  |  |
| O=C(Cc1cccnc1)N1CCN(C2c3ccc(Cl)cc3CCc3cc(Br)cnc32)CC1 (stereo unspecified) | > 10 µM | 0.85 µM | 170 nM |  |
| CN1CCC(OC(=O)N2CCN(C3c4ccc(Cl)cc4CCc4cc(Br)cnc43)CC2)CC1 (stereo unspecified) |  | > 5 µM | 310 nM |  |
| CC(C)(C(=O)N1CCN(C2c3ccc(Cl)cc3CCc3cc(Br)cnc32)CC1)c1cccnc1 (stereo unspecified) |  | 0.9 µM | 300 nM |  |
| O=C(Cc1ccc[n+]([O-])c1)N1CCN(C2c3ccc(Cl)cc3CCc3cc(Br)cnc32)CC1 (stereo unspecified) |  |  |  | bioavailability [11]: 100%; Cmax [12]: 45.4 µM; half-life [13]: 60 min; AUC at 24 h [14]: 34800 ng·h/mL; Time above IC50 [15]: 6 h; AUC at 24 h [17]: 24000 ng·h/mL |
| O=C(Nc1cccnc1)N1CCN(C2c3ccc(Cl)cc3CCc3cccnc32)CC1 (stereo unspecified) | > 46 µM | 4.8 µM |  |  |
| O=C(CC1CCNCC1)N1CCN([C@@H]2c3ccc(Cl)cc3CCc3cc(Br)cnc32)CC1 |  | 0.56 µM | 87 nM |  |
| O=C(Nc1ccccn1)N1CCN(C2c3ccc(Cl)cc3CCc3cccnc32)CC1 (stereo unspecified) | > 46 µM | 1.3 µM |  |  |
| CN1CCC(CC(=O)N2CCN(C3c4ccc(Cl)cc4CCc4c(Cl)ccnc43)CC2)CC1 (stereo unspecified) |  | 5.7 µM | 450 nM |  |
| O=C(Oc1ccc[n+]([O-])c1)N1CCN(C2c3ccc(Cl)cc3CCc3cc(Br)cnc32)CC1 (stereo unspecified) |  | 6 µM | 280 nM |  |
| O=C(Cc1ccc[n+]([O-])c1)N1CCN(C2c3ccc(Cl)cc3CCc3ccc[n+]([O-])c32)CC1 (stereo unspecified) |  | > 20 µM | 3800 nM |  |
| CN(C)c1ccc(CC(=O)N2CCN(C3c4ccc(Cl)cc4CCc4cccnc43)CC2)cc1 (stereo unspecified) | 42 µM |  |  |  |
